Test results published in PMC9290614 (The Journal of Dermatology, 2021).
“And” between values parts separate entries of the source, which are not always exact repeats. Equal entries are not always repeated. Where two headings read alike, the source gives them in different places.

Assays:
[1] = format: in vivo, human; conditions: for Cmin (predose trough): geometric mean (CV% geometric mean); for AUC / AUC(0-t) / Cmax / Vd/F / half-life / Tmax: human, plasma, oral; for Tmax: median (minimum, maximum)
[2] = test system: subjects with moderate to severe psoriasis; experiment: Exposure-response; format: in vivo, human; conditions: for Predicted probability of achieving sPGA response (0 or 1) at week 16: non-Japanese, placebo 5.0%; for Predicted probability of achieving PASI-75 response at week 16: placebo 6.1%; for Predicted probability of achieving PASI-50 response at week 16: placebo 20.0%; for sPGA Probability: at race-specific median AUCτ,ss; for Predicted probability of sPGA response (0 or 1): typical model-derived exposure, Japanese subjects, placebo 14.1%
Population PK = format: in vivo, human; conditions: for AUC: human, plasma, oral, Median week 16 apremilast exposure (AUCτ,ss) derived from the PPK model, all subjects
Summary of the method: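 Pooled plasma levels came from healthy or patient subjects: single oral 20–50 mg or multiple 30/50 mg b.i.d. in phase 1, plus phase 2b/3 psoriasis studies, including Japanese sparse/intensive samples at weeks 8–24. After below-LOQ exclusion, 5704 samples remained. Base model: CL/F, first-order Ka, absorption lag, Vc/F, mixed residual error. Tested covariates included age, sex, race, bodyweight and smoking.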

[3] = test system: plasma IL-17A, IL-17F, and IL-22; conditions: 30 mg b.i.d., PSOR-009 (ESTEEM 2) and PSOR-011 PD subsets; cited from earlier work
[4] = predominantly Caucasian healthy subjects, mean [SD]; cited from earlier work
[5] = test system: subjects with moderate to severe psoriasis; conditions: cited from earlier work
CYP3A4 = conditions: multiple p.o. doses of rifampicin (strong CYP3A4 induction); cited from earlier work
[6] = 10 mg b.i.d., median exposure 1065.4 ng·h/mL
[7] = 20 mg b.i.d., median exposure 2030.6 ng·h/mL
[8] = 30 mg b.i.d., median exposure 3169.2 ng·h/mL
[9] = PSOR-008/ESTEEM 1, 30 mg b.i.d.
[10] = PSOR-011, Japanese subjects, 30 mg b.i.d.

SMILES: CCOc1cc([C@@H](CS(C)(=O)=O)N2C(=O)c3cccc(NC(C)=O)c3C2=O)ccc1OC [apremilast]
- Cmin (predose trough) ([1]; Japanese subjects, 20 mg b.i.d., week 20, n = 21): 91 ng/mL and 90.8 (50.1) ng/mL
- Cmin (predose trough) ([1]; Japanese subjects, 30 mg b.i.d., week 20, n = 20): 104 ng/mL and 104 (66.6) ng/mL
- Increase of mean AUCτ and Cmax with increase in dose ([1]; Japanese subjects, dose from 20 to 30 mg b.i.d.): ~ 1.2 times
- AUC ([1]; 20 mg): 1960 ng·h/mL
- AUC(0-t) ([1]; 20 mg): 1600 ng·h/mL
- Cmax ([1]; 20 mg): 304 ng/mL
- Vd/F ([1]; 20 mg): 68 L
- half-life ([1]; 20 mg): 4.31 h
- Tmax ([1]; 20 mg, Japanese subjects, 20 mg b.i.d., week 20, n = 21): ~2 h
- AUC ([1]; 30 mg): 2400 ng·h/mL
- AUC(0-t) ([1]; 30 mg): 1970 ng·h/mL
- Cmax ([1]; 30 mg): 374 ng/mL
- Vd/F ([1]; 30 mg): 83.1 L
- half-life ([1]; 30 mg): 4.06 h
- Tmax ([1]; 30 mg, Japanese subjects, 30 mg b.i.d., week 20, n = 20): ~2 h
- Predicted probability of achieving sPGA response (0 or 1) at week 16 [2, 6]: 16.2%
- Predicted probability of achieving PASI-75 response at week 16 [2, 6]: 19.0%
- Predicted probability of achieving PASI-50 response at week 16 [2, 6]: 43.8%
- sPGA Probability ([2]; 20 mg BID, Caucasian): 23.2%
- sPGA Probability ([2]; 20 mg BID, Japanese): 32.9%
- Predicted probability of achieving sPGA response (0 or 1) at week 16 [2, 7]: 22.7%
- Predicted probability of achieving PASI-75 response at week 16 [2, 7]: 28.6%
- Predicted probability of achieving PASI-50 response at week 16 [2, 7]: 55.3%
- Predicted probability of sPGA response (0 or 1) ([2]; 20 mg b.i.d.): 33.8%
- sPGA Probability ([2]; 30 mg BID, Caucasian): 27.5%
- sPGA Probability ([2]; 30 mg BID, Japanese): 36.3%
- Predicted probability of achieving sPGA response (0 or 1) at week 16 [2, 8]: 27.3%
- Predicted probability of achieving PASI-75 response at week 16 [2, 8]: 36.5%
- Predicted probability of achieving PASI-50 response at week 16 [2, 8]: 62.8%
- Predicted probability of sPGA response (0 or 1) ([2]; 30 mg b.i.d.): 37.5%
- Clearance faster than in a typical 45-year-old (Population PK): 14%
- Clearance slower than in a 45-year-old (Population PK; 80-year-old): 8%
- Vc/F greater than in a typical 82-kg individual (Population PK; 102-kg individual): approximately 14%
- CL/F, typical value (RSE %) (Population PK; final PPK model): 9.25 (3.4) L/h
- Clearance faster in Japanese versus non-Japanese individuals (Population PK; final PPK model): approximately 17%
- Ka, first-order rate of absorption, typical value (RSE %) (Population PK; final PPK model): 1.83 (11.7) h^−1
- Lag time of absorption, typical value (RSE %) (Population PK; final PPK model): 0.290 (11.7) h
- Reduction of CL/F in subjects with psoriasis compared with healthy subjects (Population PK; final PPK model): approximately 17%
- Vc/F, typical value (RSE %) (Population PK; final PPK model): 115 (2.2) L
- AUC (Population PK; 20 mg, 20 mg b.i.d.): 2030 ng·h/mL
- AUC (Population PK; 30 mg, 30 mg b.i.d.): 3170 ng·h/mL
- Effect on plasma IL-17A, IL-17F, and IL-22 [3]: significantly reduced
- AUC0-∞ [4]: 3270 [1081] ng·h/mL
- Cmax [4]: 298 [81.4] ng/mL
- Rate of PASI-75 response at week 16 ([5]; PSOR-005, 30 mg b.i.d.): 40.9%
- Rate of sPGA response (0 or 1) at week 16 ([5]; PSOR-005, 30 mg b.i.d.): 33.0%
- Treatment effect (difference in proportions between apremilast 30 mg b.i.d. and placebo), PASI-75 ([5]; PSOR-005): 35.2%
- Treatment effect (difference in proportions between apremilast 30 mg b.i.d. and placebo), sPGA response ([5]; PSOR-005): 21.1%
- Rate of PASI-75 response at week 16 [5, 9]: 33.1%
- Rate of sPGA response (0 or 1) at week 16 [5, 9]: 21.7%
- Treatment effect (difference in proportions between apremilast 30 mg b.i.d. and placebo), PASI-75 ([5]; PSOR-008/ESTEEM 1): 27.8%
- Treatment effect (difference in proportions between apremilast 30 mg b.i.d. and placebo), sPGA response ([5]; PSOR-008/ESTEEM 1): 17.8%
- Rate of PASI-75 response at week 16 [5, 10]: 28.2%
- Rate of sPGA response (0 or 1) at week 16 [5, 10]: 29.6%
- Treatment effect (difference in proportions between apremilast 30 mg b.i.d. and placebo), PASI-75 ([5]; PSOR-011): 21.1%
- Treatment effect (difference in proportions between apremilast 30 mg b.i.d. and placebo), sPGA response ([5]; PSOR-011): 20.8%
- Decrease in apremilast exposure (CYP3A4): ~72%
- Increase in apremilast clearance (CYP3A4): 3.6 times
